Results collected from several papers.
Protocols differ between the studies behind these lines.
RAF1: RAF proto-oncogene serine/threonine-protein kinase (RAF1, Homo sapiens, UniProt P04049)
RAF1 Y340D/Y341D: RAF proto-oncogene serine/threonine-protein kinase (RAF1, Homo sapiens, UniProt P04049, Y340D/Y341D)

SMILES | target | test | setting | endpoint | result
C[S+]([O-])c1ccc(-c2nc(-c3ccncc3)c(-c3ccc(F)cc3)[nH]2)cc1 (stereo not drawn) | RAF1 | cell-free assay | 0.5 µM | remaining signal | 41.1%
CCN(CC)CCNC(=O)c1c(C)[nH]c(/C=C2\C(=O)Nc3ccc(F)cc32)c1C | RAF1 | enzyme activity, inhibitor | 1 µM | remaining activity | 95%
CCOc1cc(-c2nncn2C)ccc1Nc1ncc2cc(C)nc(NCC(C)(C)C)c2n1 | RAF1 Y340D/Y341D | cell-free assay, TR-FRET | 1 µM | inhibition | ≤ 15%
COc1cc2c(N3CCN(C(=O)Nc4ccc(OC(C)C)cc4)CC3)ncnc2cc1OCCCN1CCCCC1 | RAF1 | cell-free assay | 0.5 µM | remaining signal | 96.7%
c1nc2c(Nc3ccc4c(c3)OCCO4)nc(Nc3ccc4c(c3)OCCO4)nc2[nH]1 | RAF1 | enzyme activity, inhibitor | 10 µM | activity vs control | 95%
CNC(=O)Nc1ccc2c(c1)CC[C@@]21OC(=O)N(CC(=O)N(Cc2ccc(F)cc2)[C@@H](C)C(F)(F)F)C1=O | RAF1 | cell-free assay, competition with immobilised ligand | 1 µM | remaining binding | 100%
CCN(CC)CCNC(=O)c1c(C)[nH]c(/C=C2\C(=O)Nc3ccc(F)cc32)c1C | RAF1 | cell-free assay | 0.5 µM | remaining signal | 110%
CCOC(=O)c1cc2cc(-c3cc(C(=O)NCc4ccc(C(=O)O)cc4)nn3C)ccc2[nH]1 | RAF1 | cell-free assay, competition with immobilised ligand | 0.1 µM | remaining binding | 100%
O=C(CSc1nc2nccnc2c(=O)n1CCc1ccccc1)Nc1nccs1 | RAF1 Y340D/Y341D | enzyme activity, inhibitor | 10 µM | inhibition | 3%
C[C@@H]1CN(c2cc(-c3nn(C)c4ccc(OC5(C)CC5)cc34)ncn2)C[C@H](C)O1 | RAF1 | cell-free assay, competition with immobilised ligand | 1 µM | remaining binding | 100%
CCN(CC)c1ccc(C2=NNC(=O)CC2C)cc1[N+](=O)[O-] (stereo not drawn) | RAF1 | enzyme activity, inhibitor | 10 µM | remaining activity | 90%
COc1cc(-c2cc(-c3ccc(N4CCNCC4)cc3)cnc2N)cc(OC)c1OC | RAF1 | enzyme activity, inhibitor | 0.1 µM | inhibition | 2%
CCOCCn1cc(C(=O)Nc2ccc(-n3nc(-c4cccnc4)cc3C(F)(F)F)cn2)ccc1=O | RAF1 | cell-free assay, competition with immobilised ligand | 1 µM | remaining binding | 100%
O=C(Nc1cnn(-c2csc(C(=O)NC3COC3)c2)c1)Nc1c(F)cccc1Cl | RAF1 | enzyme activity, inhibitor | 5 µM | remaining activity | 92.5%
CN(C)C1CCN(CC#Cc2nn(C3CCCC3)c3nc(NCc4ccccc4)ncc23)C1 (stereo not drawn) | RAF1 Y340D/Y341D | enzyme activity, inhibitor, FRET | 1 µM | inhibition | -4%
Cc1ccc(Nc2nccc(N(C)c3ccc4c(C)n(C)nc4c3)n2)cc1S(N)(=O)=O | RAF1 | enzyme activity, inhibitor | 10 µM | inhibition | 96%
COc1cc2ncnc(Nc3ccc(Oc4ccccc4)c(C)c3C)c2cc1OC | RAF1 Y340D/Y341D | enzyme activity, inhibitor | 1 µM | inhibition | -6%
CC(=O)N1CCC(c2ccc(C(=O)NC(=N)N)cc2C(F)(F)F)CC1 | RAF1 | cell-free assay, competition with immobilised ligand | 1 µM | remaining binding | 100%
CCCOc1ccc(OC)c(F)c1C(=O)c1ccc(C(=O)N[C@@H]2CNC[C@H]2NC(=O)c2ccc3[nH]ncc3c2)cc1 | RAF1 | enzyme activity, inhibitor | 10 µM | remaining activity | 109%
N#Cc1ccc(Nc2ccc3[nH]c(=O)[nH]c3c2)c(Cl)c1 | RAF1 | cell-free assay, competition with immobilised ligand | 1 µM | remaining binding | 68%
CNC(=O)c1cc2c(Oc3ccc(NC(=O)C4(C(=O)Nc5ccc(F)cc5)CC4)cc3)ccnc2cc1OC | RAF1 | enzyme activity, inhibitor, radiometric | 1 µM | inhibition | 83%
